The test system of one experiment is Escherichia coli. Put plainly: Antibacterial activity against Escherichia coli 25922 assessed as inhibition of bacterial growth incubated for 18 hrs by CLSI protocol based two fold serial dilution method. The format is functional. Put shortly:
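B. subtilis 168 or E. coli ATCC 25922 was grown in MHB and tested by CLSI-based broth microdilution. An overnight culture (37 °C, 250 rpm) was diluted tenfold, grown 2 h, and set to 5 × 10^6 CFU mL−1 by A600. Cells were added to two-fold serial compound dilutions (1% DMSO) and incubated 18 h at 37 °C. Read-out was A600, in duplicate. MIC was the lowest concentration giving A600 < 0.1.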

Experiment [1] has as its system Staphylococcus aureus. Nature of the experiment: Antibacterial activity against methicillin-resistant Staphylococcus aureus BAA 41 assessed as inhibition of bacterial growth incubated for 18 hrs by CLSI protocol based two fold serial dilution method. The format is functional. The gist of the method:
(§1)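 CAMHB culture grown overnight at 37 °C with shaking at 250 rpm, diluted 10-fold, and grown 2 h. Inoculum set to 5 × 10^6 CFU mL−1 by A600. Compounds in DMSO were serially diluted two-fold, with 1% DMSO per well. Read at A600 after 18 h at 37 °C. MIC is the lowest concentration giving A600 < 0.1. Run in duplicate.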

The test system of experiment [2] is Staphylococcus aureus. Nature of the experiment: Antibacterial activity against methicillin-resistant Staphylococcus aureus BAA 44 assessed as inhibition of bacterial growth incubated for 18 hrs by CLSI protocol based two fold serial dilution method. The format is functional. Put shortly:
as §1

The subject of experiment [3] is Staphylococcus aureus. Nature of the experiment: Antibacterial activity against methicillin-resistant Staphylococcus aureus ATCC 43300 assessed as inhibition of bacterial growth incubated for 18 hrs by CLSI protocol based two fold serial dilution method. The format is functional. Put shortly:
as §1

The test system of experiment [4] is Staphylococcus aureus. Put plainly: Antibacterial activity against methicillin-resistant Staphylococcus aureus ATCC 33591 assessed as inhibition of bacterial growth incubated for 18 hrs by CLSI protocol based two fold serial dilution method. The format is functional. The gist of the method:
as §1

The subject of experiment [5] is Staphylococcus aureus. Put plainly: Antibacterial activity against methicillin-resistant Staphylococcus aureus ATCC 33592 assessed as inhibition of bacterial growth incubated for 18 hrs by CLSI protocol based two fold serial dilution method. The format is functional. The gist of the method: as §1
Experiment [6] has as its system Staphylococcus aureus. Put plainly: Antibacterial activity against methicillin-resistant Staphylococcus aureus BAA 1720 assessed as inhibition of bacterial growth incubated for 18 hrs by CLSI protocol based two fold serial dilution method. The format is functional. The gist of the method:
as §1

Another experiment deals with Bacillus subtilis. Put plainly: Antibacterial activity against Bacillus subtilis 168 assessed as cell elongation at 0.5 ug/ml incubated for 4 hrs by phase-contrast microscopy. The format is functional. The note with it: dose 0.5 µg/ml. The gist of the method:
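B. subtilis 168 overnight culture was diluted tenfold into fresh medium and grown 2 h. It was then adjusted to A600 = 0.01, given compound, and incubated 4 h at 37 °C; 1% (v/v) DMSO was the control. Cells were harvested, resuspended in LB, mounted on 1.2% agarose pads and imaged by phase contrast. Lengths of 100 cells per condition were measured to give length distributions and averages.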

For experiment [7], the system named is Staphylococcus aureus. Put plainly: Bactericidal activity against methicillin-resistant Staphylococcus aureus BAA 41 assessed as inhibition of bacterial growth at 1 ug/ml incubated for 24 hrs by time-kill assay. The format is functional, organism-based. The note with it: dose 1.0 µg/ml. The gist of the method:
(§2)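 Time-kill: 3 mL culture at 5 × 10^5 CFU mL−1 exposed to compound at several concentrations or to 1% DMSO control at 37 °C with shaking at 250 rpm, over 24 h. 100 μL samples taken at intervals, diluted as needed, and spread on agar. Colonies counted after 24 h at 37 °C.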

In experiment [8] the test system is Staphylococcus aureus. Nature of the experiment: Bactericidal activity against methicillin-resistant Staphylococcus aureus BAA 41 assessed as inhibition of bacterial growth incubated for 24 hrs by time-kill assay. The format is functional. Put shortly: as §2
Experiment [9] is described as follows: Ratio of MBC for bactericidal activity against methicillin-resistant Staphylococcus aureus BAA 41 to MIC for antibacterial activity against methicillin-resistant Staphylococcus aureus BAA 41. The format is functional. Put shortly:
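MBC: culture at 5 × 10^5 CFU mL−1 incubated overnight at 37 °C with shaking and compound or 1% DMSO, then diluted ≥10-fold and plated on TSA for 24 h at 37 °C. MBC is the lowest concentration giving ≥99.9% reduction of the initial count. MBC is divided by the broth-dilution MIC (A600 < 0.1 after 18 h).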

Experiment [10] deals with T1, Cell division protein FtsZ (Staphylococcus aureus) (UniProt P0A031).
T1 sequence (whole entry): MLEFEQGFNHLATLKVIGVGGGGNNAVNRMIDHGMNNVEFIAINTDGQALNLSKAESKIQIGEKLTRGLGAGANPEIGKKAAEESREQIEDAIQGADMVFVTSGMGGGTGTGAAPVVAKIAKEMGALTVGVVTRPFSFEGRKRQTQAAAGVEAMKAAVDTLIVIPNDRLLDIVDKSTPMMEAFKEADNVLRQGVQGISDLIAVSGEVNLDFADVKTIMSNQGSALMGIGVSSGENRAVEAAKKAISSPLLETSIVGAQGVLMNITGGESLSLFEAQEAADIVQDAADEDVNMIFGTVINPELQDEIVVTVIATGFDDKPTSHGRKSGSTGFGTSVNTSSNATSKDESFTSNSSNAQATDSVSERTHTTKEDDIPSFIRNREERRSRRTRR
Put plainly: Inhibition of Staphylococcus aureus FtsZ polymerization assessed as increase in GTPase activity at 1 ug/ml incubated for 40 mins in presence of GTP by malachite green phosphate assay. As to conditions: dose 1.0 µg/ml. Put shortly: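 Purified S. aureus FtsZ (3 μM) was preincubated with serially diluted compound in 50 mM MOPS pH 6.5 for 30 min at room temperature; 1% DMSO served as control. MgCl2 (5 mM) and KCl (200 mM) were added, and the reaction was started with 250 μM GTP for 10 min at 37 °C. Malachite green reagent was then developed 30 min at 37 °C, and released phosphate was read at A600.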

In brackets after ≈: the same amount, converted by molar mass. Activity calls are given as the source filed them. The rule behind the calls is not given here.

`NC(=O)c1c(F)ccc(OCc2nc3cc(Cl)cnc3s2)c1F`: the MIC is greater than 128 µg/mL with Escherichia coli; 0.5 µg/mL (≈ 1.41 µM) in the experiment on Staphylococcus aureus [1]; 1 µg/mL (≈ 2.81 µM) with Staphylococcus aureus [2]; 1 µg/mL (≈ 2.81 µM) in the experiment with Staphylococcus aureus [3]; 1 µg/mL (≈ 2.81 µM) with Staphylococcus aureus [4]; 2 µg/mL (≈ 5.62 µM) with Staphylococcus aureus [5]. Moreover, the minimal inhibitory concentration (MIC) in the experiment on Staphylococcus aureus [6] came out at 1 µg/mL (≈ 2.81 µM). Besides, the Activity in the experiment with Bacillus subtilis is on record as 33%. For the same molecule, in the experiment with Staphylococcus aureus [7], the outcome was Active. Also, the minimum bactericidal concentration (MBC) in the experiment on Staphylococcus aureus [8] is 2 µg/mL (≈ 5.62 µM). Besides, in [9], the Ratio is given as 2. For the same molecule, in experiment [10], the inhibition is 105%.

(Values after ChEMBL document CHEMBL5104102, “Discovery of FtsZ inhibitors by virtual screening as antibacterial agents and study of the inhibition mechanism” (RSC Med Chem, 2022).)
